According to ChEMBL document CHEMBL5352503, “Nonpeptidic Oxazole-Based Prolyl Oligopeptidase Ligands with Disease-Modifying Effects on α-Synuclein Mouse Models of Parkinson's Disease” (J Med Chem, 2023):
The source made the active and inactive calls. No cut-off for these calls is given here.

Columns and labels:
[1] = system: HEK293; assay: Cytotoxicity against HEK293 cells assessed as cell viability at 1 to 100 uM incubated for 24 hrs by MTT assay; format: toxicity, cell-based; settings: human, hek293, 24 h, dose 1-100 µM
[2] = system: Neuron; assay: Cytotoxicity against mouse primary neurons cells assessed as cell viability at 1 to 100 uM incubated for 48 hrs by MTT assay; format: toxicity, cell-based; settings: dose 1-100 µM
[3] = system: HEK293; assay: Activation of PP2A in HEK293 cells assessed as increase in LC3B-II level at 10 uM incubated for 24 hrs by immunoblot analysis; format: cell-based; settings: Homo sapiens, filed as activator
Method in brief: (§1)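 HEK-293 cells seeded 500,000/well, attached overnight, then exposed to compound (0.1% DMSO vehicle) for 4 or 24 h. Lysed in RIPA. Western blot with 30 μg protein on 4–20% gels, PVDF transfer, skim-milk block, primary antibody overnight at +4 °C. Detection by chemiluminescence, band OD normalized to β-actin or vinculin. pPP2Ac is the Tyr307-phosphorylated form.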

[4] = target: Dipeptidyl peptidase 2 (Homo sapiens) (UniProt Q9UHL4); assay: Inhibition of recombinant human DPP2 using Lys-Ala-pNA as substrate at 1 to 10 uM preincubated for 15 mins followed by substrate addition and measured for 10 mins; settings: dose 1-10 µM, time 25.0 min
Method in brief: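 Recombinant human DPP2 with 1 mM Lys-Ala-pNA, pH 5.5, in 100 mM NaAc, 10 mM EDTA and 14 μg/mL aprotinin. Compound at 1 and 10 μM, preincubated 15 min at 37 °C. pNA release read kinetically at 405 nm for at least 10 min at 37 °C.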

[5] = system: SH-SY5Y; assay: Cytotoxicity against human SH-SY5Y cells assessed as cell viability at 1 to 100 uM incubated for 24 hrs by MTT assay; format: toxicity, cell-based; settings: dose 1-100 µM
[6] = system: HEK293; assay: Activation of PP2A in HEK293 cells assessed as decrease in phosphorylated PP2Ac level at 10 uM incubated for 24 hrs by immunoblot analysis; format: cell-based; settings: Homo sapiens; method in brief: as §1
[7] = target: Prolyl endopeptidase FAP (Homo sapiens) (UniProt Q12884); assay: Inhibition of human FAP expressed in Sf9 insect cells using […] at 1 to 10 uM preincubated for 15 mins followed by substrate addition and measured for 10 mins; settings: dose 1-10 µM, time 25.0 min
Method in brief: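 Z-Gly-Pro-AMC at 50 μM, pH 8, in 0.05 M Tris-HCl with 0.1% glycerol, 1 mg/mL BSA and 140 mM NaCl. Enzyme preincubated with compound 15 min at 37 °C. AMC release read kinetically at ex 380/em 465 nm for at least 10 min at 37 °C.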

[8] = target: Alpha-synuclein (Homo sapiens) (UniProt P37840); assay: Inhibition of alpha-synuclein (unknown origin) dimerization transfected in PREP knockout HEK293 cells at 10 uM incubated for 4 hrs by luminescence based multimode plate reader method; format: cell-based
Method in brief: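 Split Gaussia luciferase protein-fragment complementation in HEK-293 PREP-KO cells, run like the N2A protocol. Cells transfected with αSyn-Gluc1 and αSyn-Gluc2; 48 h later treated 4 h at 10 μM. Luminescence read after injecting native coelenterazine.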

[9] = Drug elimination in C57BL/6JRccHsd mouse brain at 10 mg/kg, ip measured at 180 mins by LC-MS analysis; format: ADME, organism-based; settings: in vivo, 3 h
Method in brief: (§2)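 Male C57BL/6JRCcHsd mice, 10 weeks old, dosed 10 mg/kg i.p. in 5% Tween-20 in 0.9% NaCl. Brains collected at 15, 30, 45, 60, 120 and 180 min. Brain compound concentration measured by LC-MS, and AUC0–180 min calculated.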

[10] = target: Dipeptidyl peptidase 4 (Homo sapiens) (UniProt P27487); assay: Inhibition of human DPP4 using Ala-Pro-para-nitroanilide as substrate at 1 to 10 uM preincubated for 15 mins followed by substrate addition and measured for 10 mins; settings: dose 1-10 µM, time 25.0 min
Method in brief: (§3)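 Ala-Pro-pNA substrate at 25 μM for DPP4 (purified from human seminal plasma) or 150 μM for DPP9 (Sf9-expressed). Buffer pH 7.4: 0.05 M HEPES-NaOH, 0.1% Tween-20, 0.1 mg/mL BSA, 150 mM NaCl. Compound at 1 and 10 μM final, preincubated 15 min at 37 °C. pNA release read kinetically at 405 nm for at least 10 min.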

[11] = system: Mus musculus; assay: (§4) Neuroprotective activity against AAV2-CBA-alpha-synuclein virus vector injected C57BL/6JRccHsd mouse model of Parkinson's disease assessed as change in tyrosine hydroxylase positive dopaminergic neuron immunoreactivity in substantia nigra pars compacta at 10 mg/kg/day, ip administered for 2 weeks by optical density based analysis; format: functional, organism-based
[12] = Activation of PP2A in HEK293 cells by measuring decrease in ratio between Tyr307 phosphorylated inactive PP2Ac to total PP2Ac incubated for 4 hrs by Western blot analysis; format: cell-based; settings: Homo sapiens, HEK293, 4 h; method in brief: as §1
[13] = system: HEK293; assay: Activation of PP2A in HEK293 cells assessed as increase in LC3B-II level at 0.1 to 10 uM incubated for 4 hrs by Western blot analysis; format: cell-based; settings: Homo sapiens, filed as activator, dose 0.1-10 µM; method in brief: as §1
[14] = system: HEK293; assay: Activation of PP2A in HEK293 cells assessed as increase in total PP2Ac level at 0.01 to 50 uM incubated for 4 hrs by Western blot analysis; format: cell-based; settings: Homo sapiens, filed as activator, dose 0.01-50 µM; method in brief: as §1
[15] = system: HEK293; assay: Activation of PP2A in HEK293 cells assessed as increase in total PP2Ac level at 10 uM incubated for 4 hrs by immunoblot analysis; format: cell-based; settings: Homo sapiens, filed as activator; method in brief: as §1
[16] = In vivo inhibition of PREP in C57BL/6JRccHsd mouse liver at 10 mg/kg, ip measured for 3 hrs by LC-MS analysis relative to control; format: functional
[17] = target: Dipeptidyl peptidase 9 (Homo sapiens) (UniProt Q86TI2); assay: Inhibition of human DPP9 expressed in Sf9 insect cells using Ala-Pro-para-nitroanilide as substrate at 1 to 10 uM preincubated for 15 mins followed by substrate addition and measured for 10 mins; settings: dose 1-10 µM, time 25.0 min; method in brief: as §3
[18] = system: HEK293; assay: Activation of PP2A in HEK293 cells assessed as increase in LC3B-II level at 10 uM incubated for 4 hrs by immunoblot analysis; format: cell-based; settings: Homo sapiens, filed as activator; method in brief: as §1
[19] = system: Mus musculus; assay: Upregulation of LC3B-II level in C57BL/6JRccHsd mouse brain at 10 mg/kg, ip measured after 45 mins by Western blot analysis; format: functional, organism-based
Method in brief: (§5)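 Mice given 10 mg/kg i.p. in 5% Tween-20 in 0.9% NaCl, with vehicle-injected controls. Brains collected 45 min after injection. Homogenates analysed by Western blot for pPP2A, PP2A and LC3BII, with OD normalized to β-actin or vinculin.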

[20] = system: Mus musculus; assay: as §4, with “AAV2-CBA-GFP” for “AAV2-CBA-alpha-synuclein virus vector”; format: functional, organism-based
[21] = Permeability of the compound across blood brain barrier in C57BL/6JRccHsd mouse at 1.86 uM, ip measured at 15 mins by LC-MS analysis; format: ADME, organism-based; settings: 0.25 h; method in brief: as §2
[22] = target: Alpha-synuclein (Homo sapiens) (UniProt P37840); assay: Inhibition of alpha-synuclein (unknown origin) dimerization transfected in HEK293 cells at 10 uM incubated for 4 hrs by luminescence based multimode plate reader method; format: cell-based
[23] = system: Mus musculus; assay: Downregulation of alpha-syn oligomer in C57BL/6JRccHsd mouse substantia nigra pars compacta injected with AAV2-CBA-alpha-synuclein virus at 10 mg/kg/day, ip administered for 2 weeks by optical density based analysis; format: functional, organism-based
Method in brief: (§6)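 Unilateral AAV2-CBA-αSyn was injected above the SNpc of male C57BL/6JRCcHsd mice. Dosing at 10 mg/kg/day i.p. by Alzet minipump began 4 weeks after injection. Brain sections were immunostained for oligomer-specific αSyn and optical density was measured in striatum and SNpc, with n = 7–9/group, reported as mean ± SEM.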

[24] = Permeability of the compound across blood brain barrier in C57BL/6JRccHsd mouse at 1.11 uM, ip measured at 30 mins by LC-MS analysis; format: ADME, organism-based; settings: 0.5 h; method in brief: as §2
[25] = system: HEK293; assay: Induction of autophagy in PREP knockout HEK293 cells assessed as LC3B-II expression level at 10 uM incubated for 24 hrs by Western blot analysis; format: functional, cell-based; settings: Homo sapiens
Method in brief: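 HEK-293 PREP-KO cells, grown with 20% FBS, plated 500,000/well and attached overnight. Treated at 10 μM for 4 or 24 h (0.1% DMSO vehicle), then lysed in RIPA. LC3BII measured by Western blot, 30 μg protein loaded, band OD normalized to β-actin or vinculin.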

[26] = system: Mus musculus; assay: (§7) Neuroprotective activity against AAV2-CBA-GFP injected C57BL/6JRccHsd mouse model of Parkinson's disease assessed as change in tyrosine hydroxylase positive dopaminergic neuron immunoreactivity in striatum at 10 mg/kg/day, ip administered for 2 weeks by optical density based analysis; format: functional, organism-based
[27] = target: Alpha-synuclein (Homo sapiens) (UniProt P37840); assay: Inhibition of alpha-synuclein (unknown origin) dimerization transfected in mouse Neuro2a cells at 10 uM incubated for 4 hrs by Protein-fragment complementation assay; format: cell-based
[28] = system: Mus musculus; assay: Upregulation of total PP2Ac level in C57BL/6JRccHsd mouse brain at 10 mg/kg, ip measured after 45 mins by Western blot analysis; format: functional, organism-based; method in brief: as §5
[29] = system: HEK293; assay: Activation of PP2A in HEK293 cells assessed as decrease in phosphorylated PP2Ac level at 10 uM incubated for 4 hrs by immunoblot analysis; format: cell-based; settings: Homo sapiens, filed as activator; method in brief: as §1
[30] = system: HEK293; assay: Activation of PP2A in HEK293 cells by measuring decrease in ratio between Tyr307 phosphorylated inactive PP2Ac to total PP2Ac at 1 uM incubated for 4 hrs by Western blot analysis; format: cell-based; settings: Homo sapiens, filed as activator; method in brief: as §1
[31] = system: Mus musculus; assay: as §7, with “AAV2-CBA-alpha-synuclein virus vector” for “AAV2-CBA-GFP”; format: functional, organism-based
[32] = system: HEK293; assay: Activation of PP2A in HEK293 cells assessed as increase in total PP2Ac level at 10 uM incubated for 24 hrs by immunoblot analysis; format: cell-based; settings: Homo sapiens, filed as activator; method in brief: as §1
[33] = system: Mus musculus; assay: (§8) Neuroprotective activity against AAV2-CBA-GFP injected C57BL/6JRccHsd mouse model of Parkinson's disease assessed as change in tyrosine hydroxylase positive cell count in substantia nigra pars compacta at 10 mg/kg/day, ip administered for 2 weeks by optical density based analysis; format: functional, organism-based
[34] = system: Mus musculus; assay: Anti-parkinson activity in AAV2-CBA-alpha-synuclein virus vector injected Parkinson's disease C57BL/6JRccHsd mouse model assessed as motor deficit by measuring decrease in use of ipsilateral forepaw usage at 10 mg/kg/day, ip administered for 2 to 4 weeks of treatment by cylinder test; format: functional, organism-based; settings: time 2-4 weeks
Method in brief: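 Male C57BL/6JRCcHsd mice, 10–11 weeks old, got a unilateral AAV2-CBA-αSyn injection above the SNpc. Dosing started 4 weeks later at 10 mg/kg/day i.p. by Alzet minipump. Ipsilateral forepaw use was scored by cylinder test at 6 and 8 weeks post-injection, against vehicle-treated αSyn-injected and AAV-GFP control mice. Two-way ANOVA with Dunnett's comparisons was used.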

[35] = system: HEK293; assay: Activation of PP2A in HEK293 cells assessed as decrease in inactive phosphorylated PP2Ac level at 1 uM incubated for 4 hrs by Western blot analysis; format: cell-based; settings: Homo sapiens, filed as activator; method in brief: as §1
[36] = system: Mus musculus; assay: Downregulation of alpha-syn oligomer expression in C57BL/6JRccHsd mouse striatum injected with AAV2-CBA-alpha-synuclein virus at 10 mg/kg/day, ip administered for 2 weeks by optical density based analysis; format: functional, organism-based; method in brief: as §6
[37] = system: HEK293; assay: Induction of autophagic flux in HEK293 cells expressing GFP-LC3B-RFP at 10 uM incubated for 24 hrs by Hoechst staining based assay; format: functional, cell-based; settings: Homo sapiens
[38] = system: Mus musculus; assay: as §8, with “AAV2-CBA-alpha-synuclein virus vector” for “AAV2-CBA-GFP”; format: functional, organism-based

Chain of Dipeptidyl peptidase 9 (Homo sapiens) (Q86TI2 2-863 limits assumed): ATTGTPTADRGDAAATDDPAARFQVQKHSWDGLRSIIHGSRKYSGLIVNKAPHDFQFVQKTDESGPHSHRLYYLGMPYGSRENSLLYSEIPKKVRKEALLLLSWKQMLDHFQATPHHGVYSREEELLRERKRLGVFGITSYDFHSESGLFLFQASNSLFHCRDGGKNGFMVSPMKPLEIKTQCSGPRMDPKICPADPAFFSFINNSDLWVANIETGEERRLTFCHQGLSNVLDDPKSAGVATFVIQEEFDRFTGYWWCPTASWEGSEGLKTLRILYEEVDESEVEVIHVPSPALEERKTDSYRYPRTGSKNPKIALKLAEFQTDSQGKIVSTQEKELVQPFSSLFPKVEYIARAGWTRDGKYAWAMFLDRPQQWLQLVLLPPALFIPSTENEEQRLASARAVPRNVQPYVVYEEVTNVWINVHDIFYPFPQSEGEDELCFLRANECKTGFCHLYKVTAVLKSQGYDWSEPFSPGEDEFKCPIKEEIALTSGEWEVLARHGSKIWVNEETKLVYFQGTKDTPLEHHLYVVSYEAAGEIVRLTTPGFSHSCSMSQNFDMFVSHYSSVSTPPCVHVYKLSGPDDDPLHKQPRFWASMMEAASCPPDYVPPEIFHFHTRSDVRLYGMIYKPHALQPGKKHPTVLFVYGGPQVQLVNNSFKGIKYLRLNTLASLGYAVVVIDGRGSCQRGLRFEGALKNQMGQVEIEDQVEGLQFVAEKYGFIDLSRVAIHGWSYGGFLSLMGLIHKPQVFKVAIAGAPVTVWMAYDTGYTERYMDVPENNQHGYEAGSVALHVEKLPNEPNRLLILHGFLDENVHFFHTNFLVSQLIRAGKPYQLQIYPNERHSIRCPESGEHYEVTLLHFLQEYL
Chain of Dipeptidyl peptidase 4 (Homo sapiens) (P27487 whole entry, looked up): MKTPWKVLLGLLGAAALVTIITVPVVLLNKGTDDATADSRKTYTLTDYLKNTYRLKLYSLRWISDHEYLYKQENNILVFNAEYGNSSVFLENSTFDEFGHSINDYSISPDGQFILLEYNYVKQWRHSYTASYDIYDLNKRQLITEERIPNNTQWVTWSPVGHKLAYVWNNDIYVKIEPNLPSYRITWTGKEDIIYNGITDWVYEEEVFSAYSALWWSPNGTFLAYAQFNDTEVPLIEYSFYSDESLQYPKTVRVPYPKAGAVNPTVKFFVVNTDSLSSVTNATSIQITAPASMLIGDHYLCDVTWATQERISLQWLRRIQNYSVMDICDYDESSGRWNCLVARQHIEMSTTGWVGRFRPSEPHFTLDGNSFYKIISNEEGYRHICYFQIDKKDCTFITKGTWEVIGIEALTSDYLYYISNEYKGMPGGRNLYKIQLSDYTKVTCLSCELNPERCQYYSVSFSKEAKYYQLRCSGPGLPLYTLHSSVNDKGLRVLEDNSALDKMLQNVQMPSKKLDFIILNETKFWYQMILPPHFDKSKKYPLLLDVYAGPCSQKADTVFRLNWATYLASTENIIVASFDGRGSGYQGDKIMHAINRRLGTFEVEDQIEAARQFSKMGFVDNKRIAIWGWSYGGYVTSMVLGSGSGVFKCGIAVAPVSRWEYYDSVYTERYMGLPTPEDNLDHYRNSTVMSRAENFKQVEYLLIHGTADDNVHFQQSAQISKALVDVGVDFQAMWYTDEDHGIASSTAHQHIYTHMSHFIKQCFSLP
Chain of Prolyl endopeptidase FAP (Homo sapiens) (Q12884 whole entry): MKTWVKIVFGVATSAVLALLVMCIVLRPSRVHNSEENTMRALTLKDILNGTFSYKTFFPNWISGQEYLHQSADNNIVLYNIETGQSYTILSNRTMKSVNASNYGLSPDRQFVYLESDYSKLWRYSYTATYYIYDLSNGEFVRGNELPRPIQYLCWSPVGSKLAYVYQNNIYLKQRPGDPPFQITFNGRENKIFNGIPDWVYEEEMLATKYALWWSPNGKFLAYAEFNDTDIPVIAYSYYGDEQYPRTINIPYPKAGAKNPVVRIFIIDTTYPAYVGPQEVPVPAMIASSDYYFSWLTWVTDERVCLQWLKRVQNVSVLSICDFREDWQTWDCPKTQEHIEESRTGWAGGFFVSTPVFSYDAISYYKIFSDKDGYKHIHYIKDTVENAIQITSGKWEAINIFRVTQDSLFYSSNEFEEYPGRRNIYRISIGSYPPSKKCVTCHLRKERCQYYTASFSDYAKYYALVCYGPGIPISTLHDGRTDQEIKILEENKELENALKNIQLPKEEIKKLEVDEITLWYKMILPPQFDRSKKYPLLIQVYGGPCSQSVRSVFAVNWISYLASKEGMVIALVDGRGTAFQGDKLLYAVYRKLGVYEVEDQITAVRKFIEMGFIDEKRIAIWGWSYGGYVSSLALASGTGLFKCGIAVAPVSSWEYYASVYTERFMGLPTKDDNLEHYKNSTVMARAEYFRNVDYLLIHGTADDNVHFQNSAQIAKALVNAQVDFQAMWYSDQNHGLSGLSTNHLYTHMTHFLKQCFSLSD

Cc1nc(CCCc2ccccc2)oc1N1CCC[C@H]1C#N
Activity [1]: Non-Toxic
Activity [2]: Non-Toxic
Activity [3]: Active
inhibition [4]: inactive
Activity [5]: Non-Toxic
Activity [6]: inactive
inhibition [7]: inactive
inhibition [8]: inactive
Drug excretion [9]: Not Active
inhibition [10]: inactive
Activity [11]: inactive
EC50 [12]: 275 nM
Activity [13]: Active
Activity [14]: Active
Activity [15]: Active
inhibition in vivo at 10 mg/kg [16]: ~25%
inhibition [17]: inactive
Activity [18]: Active
Activity [19]: Active
Activity [20]: inactive
pBBB [21]: Permeable
inhibition [22]: Active
Activity [23]: inactive
pBBB [24]: Permeable
Activity [25]: inactive
Activity [26]: inactive
inhibition [27]: Active
Activity [28]: Active
Activity [29]: Active
Activity [30]: Active
Activity [31]: inactive
Activity [32]: Active
Activity [33]: inactive
Activity [34]: Active
Activity [35]: Active
Activity [36]: Active
Activity [37]: Active
Activity [38]: inactive
